ChEMBL document CHEMBL1143835, “Antipropionibacterial activity of BAL19403, a novel macrolide antibiotic” (2007)
≈ marks a conversion by molar mass, not a printed value.

What was measured:
[1] = system: Cutibacterium acnes; experiment: MBC/MIC ratio of Propionibacterium acnes GE4E; format: functional
Outline: (§1)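 MIC by CLSI broth microdilution in Wilkins-Chalgren broth in anaerobic jars (O2 <0.1%, CO2 >15%), read after 48 h at 35–37°C on an illuminated plate reader. For MBC, samples were plated onto Wilkins-Chalgren agar and incubated anaerobically for 72 h at 35–37°C before growth was scored.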

[2] = system: Propionibacterium granulosum; experiment: Antibacterial activity against drug-resistant Propionibacterium granulosum NCTC-11865 after 48 hrs by broth microdilution method; format: functional; conditions: Cutibacterium granulosum, NCTC-11865, 48 h
Outline: (§2)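 Broth microdilution MIC in Wilkins-Chalgren broth without lysed horse blood, following CLSI anaerobe guidelines. Plates were held in anaerobic jars with atmosphere generators (O2 <0.1% by 2.5 h, CO2 >15% by 24 h) at 35 to 37°C for 48 h. Growth was read with an illuminated plate reader and magnifying mirror.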

[3] = system: Cutibacterium acnes; experiment: Antibacterial activity against drug-resistant Propionibacterium acnes SW101T after 72 hrs; format: functional
Outline: (§3)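 MBC for P. acnes followed MIC assays by standard methodology. Samples were plated on Wilkins-Chalgren agar, incubated anaerobically in GENbox jars at 35 to 37°C, and examined for growth after 72 h.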

[4] = system: Cutibacterium acnes; experiment: Antibacterial activity against drug-resistant Propionibacterium acnes P429:1 (SC) after 48 hrs by broth microdilution method; format: functional; outline: as §2
[5] = system: Cutibacterium acnes; experiment: Antibacterial activity against drug-resistant Propionibacterium acnes SW3CD after 48 hrs by broth microdilution method; format: functional; outline: as §2
[6] = system: Cutibacterium acnes; experiment: Antibacterial activity against drug-resistant Propionibacterium acnes D-04/97 after 48 hrs by broth microdilution method; format: functional; outline: as §2
[7] = system: Cutibacterium acnes; experiment: Antibacterial activity against drug-resistant Propionibacterium acnes P95 after 48 hrs by broth microdilution method; format: functional; outline: as §2
[8] = system: Propionibacterium granulosum; experiment: Antibacterial activity against drug-resistant Propionibacterium granulosum QK6/92 after 48 hrs by broth microdilution method
[9] = system: Cutibacterium acnes; experiment: Antibacterial activity against drug-resistant Propionibacterium acnes SW101T after 48 hrs by broth microdilution method; format: functional; outline: as §2
[10] = system: Cutibacterium acnes; experiment: MBC/MIC ratio of Propionibacterium acnes EG7NS; format: functional; outline: as §1
[11] = system: Staphylococcus aureus; experiment: Antibacterial activity against borderline oxacillin-resistant Staphylococcus aureus after 20 to 24 hrs by broth microdilution method
[12] = system: Cutibacterium acnes; experiment: Antibacterial activity against drug-resistant Propionibacterium acnes SW54EA after 48 hrs by broth microdilution method; format: functional; outline: as §2
[13] = system: Cutibacterium acnes; experiment: Antibacterial activity against drug-resistant Propionibacterium acnes P:413 after 48 hrs by broth microdilution method; format: functional; outline: as §2
[14] = system: Cutibacterium acnes; experiment: Antibacterial activity against drug-resistant Propionibacterium acnes GE4E after 72 hrs; format: functional; outline: as §3
[15] = system: Staphylococcus aureus; experiment: Antibacterial activity against methicillin-susceptible Staphylococcus aureus after 48 hrs by broth microdilution method; format: functional
[16] = system: Cutibacterium acnes; experiment: Antibacterial activity against drug-resistant Propionibacterium acnes GE4E after 48 hrs by broth microdilution method; format: functional; outline: as §2
[17] = system: Cutibacterium acnes; experiment: MBC/MIC ratio of Propionibacterium acnes SW101T; format: functional; outline: as §1
[18] = system: Cutibacterium acnes; experiment: Antibacterial activity against drug-resistant Propionibacterium acnes EG7NS after 72 hrs; format: functional; outline: as §3
[19] = system: Cutibacterium acnes; experiment: Antibacterial activity against drug-resistant Propionibacterium acnes P425:1 after 48 hrs by broth microdilution method; format: functional; outline: as §2
[20] = Antibacterial activity against Streptococcus dysgalactiae subsp. dysgalactiae after 48 hrs by broth microdilution method; format: functional
[21] = system: Streptococcus equi subsp. zooepidemicus; experiment: Antibacterial activity against Streptococcus equi subsp. zooepidemicus after 48 hrs by broth microdilution method; format: functional
[22] = system: Corynebacterium amycolatum; experiment: Antibacterial activity against Corynebacterium amycolatum after 48 hrs by broth microdilution method; format: functional
Outline: (§4)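 Broth microdilution per CLSI in cation-adjusted Mueller-Hinton broth supplemented with 0.5% (vol/vol) Tween 80. Plates incubated at 35°C in ambient air for 44 to 48 h, then read visually. MICs in μg/ml; a geometric mean MIC was calculated across the corynebacterial strains.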

[23] = system: Cutibacterium acnes; experiment: Antibacterial activity against drug-resistant Propionibacterium acnes SP64E after 48 hrs by broth microdilution method; format: functional; outline: as §2
[24] = system: Cutibacterium acnes; experiment: Antibacterial activity against drug-resistant Propionibacterium acnes P401:5 after 48 hrs by broth microdilution method; format: functional; outline: as §2
[25] = system: Corynebacterium minutissimum; experiment: Antibacterial activity against Corynebacterium minutissimum after 48 hrs by broth microdilution method; format: functional; outline: as §4
[26] = system: Staphylococcus aureus; experiment: Antibacterial activity against methicillin-resistant Staphylococcus aureus after 20 to 24 hrs by broth microdilution method
[27] = system: Cutibacterium acnes; experiment: Antibacterial activity against drug-resistant Propionibacterium acnes SW101CDA after 48 hrs by broth microdilution method; format: functional; outline: as §2
[28] = system: Cutibacterium acnes; experiment: Antibacterial activity against drug-resistant Propionibacterium acnes EG13NS after 48 hrs by broth microdilution method; format: functional; outline: as §2
[29] = system: Cutibacterium acnes; experiment: Antibacterial activity against drug-resistant Propionibacterium acnes FG7E after 48 hrs by broth microdilution method; format: functional; outline: as §2
[30] = system: Corynebacterium jeikeium; experiment: Antibacterial activity against Corynebacterium jeikeium after 48 hrs by broth microdilution method; format: functional; outline: as §4
[31] = system: Cutibacterium acnes; experiment: Antibacterial activity against drug-resistant Propionibacterium acnes EG7NS after 48 hrs by broth microdilution method; format: functional; outline: as §2
[32] = system: Cutibacterium acnes; experiment: Antibacterial activity against drug-resistant Propionibacterium acnes P322:2 after 48 hrs by broth microdilution method; format: functional; outline: as §2
[33] = system: Cutibacterium acnes; experiment: MBC/MIC ratio of Propionibacterium acnes SW3CD; format: functional; outline: as §1
[34] = system: Cutibacterium acnes; experiment: Antibacterial activity against drug-resistant Propionibacterium acnes SW11 after 48 hrs by broth microdilution method; format: functional; outline: as §2
[35] = system: Cutibacterium acnes; experiment: Antibacterial activity against drug-resistant Propionibacterium acnes SW10 after 48 hrs by broth microdilution method; format: functional; outline: as §2
[36] = system: Cutibacterium acnes; experiment: Antibacterial activity against drug-resistant Propionibacterium acnes SW26 after 48 hrs by broth microdilution method; format: functional; outline: as §2
[37] = system: Cutibacterium acnes; experiment: Antibacterial activity against drug-resistant Propionibacterium acnes P429:1 (BC) after 48 hrs by broth microdilution method; format: functional; outline: as §2
[38] = system: Cutibacterium acnes; experiment: Antibacterial activity against drug-resistant Propionibacterium acnes SW16 after 48 hrs by broth microdilution method; format: functional; outline: as §2
[39] = system: Cutibacterium acnes; experiment: Antibacterial activity against drug-resistant Propionibacterium acnes EG3NS after 48 hrs by broth microdilution method; format: functional; outline: as §2
[40] = system: Cutibacterium acnes; experiment: Antibacterial activity against drug-resistant Propionibacterium acnes OK8/97 after 48 hrs by broth microdilution method; format: functional; outline: as §2
[41] = system: Cutibacterium acnes; experiment: Antibacterial activity against drug-resistant Propionibacterium acnes SW17 after 48 hrs by broth microdilution method; format: functional; outline: as §2
[42] = system: Cutibacterium acnes; experiment: Antibacterial activity against drug-resistant Propionibacterium acnes P95 after 72 hrs; format: functional; outline: as §3
[43] = system: Streptococcus pyogenes; experiment: Antibacterial activity against Streptococcus pyogenes after 20 to 24 hrs by broth microdilution method
[44] = system: Cutibacterium acnes; experiment: MBC/MIC ratio of Propionibacterium acnes P95; format: functional; outline: as §1
[45] = system: Staphylococcus epidermidis; experiment: Antibacterial activity against Staphylococcus epidermidis after 48 hrs by broth microdilution method; format: functional
[46] = system: Cutibacterium acnes; experiment: Antibacterial activity against drug-resistant Propionibacterium acnes SW3CD after 72 hrs; format: functional; outline: as §3
[47] = system: Corynebacterium diphtheriae; experiment: Antibacterial activity against Corynebacterium diphtheriae after 48 hrs by broth microdilution method; format: functional; outline: as §4
[48] = system: Cutibacterium acnes; experiment: Antibacterial activity against drug-resistant Propionibacterium acnes GE46EB after 48 hrs by broth microdilution method; format: functional; outline: as §2

CN(C)[C@@H]1C(O)=C(C(N)=O)C(=O)[C@@]2(O)C(O)=C3C(=O)c4c(O)cccc4[C@@](C)(O)[C@H]3C[C@@H]12 [TETRACYCLINE]
Ratio [1]: >16
MIC [2]: 0.5 mg/L (≈ 1.13 µM)
MBC [3]: > 32 mg/L
MIC [4]: ≥ 32 mg/L
MIC [5]: 1 mg/L (≈ 2.25 µM)
MIC [6]: 1 mg/L (≈ 2.25 µM)
MIC [7]: 0.5 mg/L (≈ 1.13 µM)
MIC [8]: 1 mg/L (≈ 2.25 µM)
MIC [9]: 32 mg/L (≈ 72 µM)
Ratio [10]: >=533
MIC [11]: 3.17 mg/L (≈ 7.13 µM)
MIC [12]: 0.5 mg/L (≈ 1.13 µM)
MIC [13]: 16 mg/L (≈ 36 µM)
MBC [14]: > 32 mg/L
MIC [15]: 3.17 mg/L (≈ 7.13 µM)
MIC [16]: 2 mg/L (≈ 4.5 µM)
Ratio [17]: >1
MBC [18]: > 32 mg/L
MIC [19]: 16 mg/L (≈ 36 µM)
MIC [20]: 4.58 mg/L (≈ 10.3 µM)
MIC [21]: 8 mg/L (≈ 18 µM)
MIC [22]: 5.16 mg/L (≈ 11.6 µM)
MIC [23]: 1 mg/L (≈ 2.25 µM)
MIC [24]: 32 mg/L (≈ 72 µM)
MIC [25]: 5.16 mg/L (≈ 11.6 µM)
MIC [26]: 3.17 mg/L (≈ 7.13 µM)
MIC [27]: ≤ 0.06 mg/L
MIC [28]: 1 mg/L (≈ 2.25 µM)
MIC [29]: 32 mg/L (≈ 72 µM)
MIC [30]: 5.16 mg/L (≈ 11.6 µM)
MIC [31]: ≤ 0.06 mg/L
MIC [32]: 32 mg/L (≈ 72 µM)
Ratio [33]: >32
MIC [34]: 2 mg/L (≈ 4.5 µM)
MIC [35]: 0.5 mg/L (≈ 1.13 µM)
MIC [36]: 0.5 mg/L (≈ 1.13 µM)
MIC [37]: 1 mg/L (≈ 2.25 µM)
MIC [38]: 0.25 mg/L (≈ 0.563 µM)
MIC [39]: 0.5 mg/L (≈ 1.13 µM)
MIC [40]: 0.5 mg/L (≈ 1.13 µM)
MIC [41]: 0.25 mg/L (≈ 0.563 µM)
MBC [42]: 32 mg/L (≈ 72 µM)
MIC [43]: 3.25 mg/L (≈ 7.31 µM)
Ratio [44]: >64
MIC [45]: 7.55 mg/L (≈ 17 µM)
MBC [46]: > 32 mg/L
MIC [47]: 5.16 mg/L (≈ 11.6 µM)
MIC [48]: 1 mg/L (≈ 2.25 µM)

CCC[C@@H]1C[C@@H](C(=O)N[C@@H]([C@H]2O[C@H](SC)[C@H](O)[C@@H](O)[C@H]2O)[C@H](C)Cl)N(C)C1 [CLINDAMYCIN]
MIC [2]: ≤ 0.06 mg/L
MIC [4]: 4 mg/L (≈ 9.41 µM)
MIC [5]: 8 mg/L (≈ 18.8 µM)
MIC [6]: 0.125 mg/L (≈ 0.294 µM)
MIC [7]: 0.5 mg/L (≈ 1.18 µM)
MIC [8]: 1 mg/L (≈ 2.35 µM)
MIC [9]: 256 mg/L (≈ 602 µM)
Ratio [10]: >=533
MIC [11]: 1.16 mg/L (≈ 2.73 µM)
MIC [12]: 32 mg/L (≈ 75.3 µM)
MIC [13]: ≤ 0.06 mg/L
MIC [15]: 1.16 mg/L (≈ 2.73 µM)
MIC [16]: > 512 mg/L
Ratio [17]: >2
MBC [18]: > 32 mg/L
MIC [19]: 512 mg/L (≈ 1200 µM)
MIC [20]: 0.12 mg/L (≈ 0.282 µM)
MIC [21]: 0.11 mg/L (≈ 0.259 µM)
MIC [22]: 7.97 mg/L (≈ 18.8 µM)
MIC [23]: > 512 mg/L
MIC [24]: 1 mg/L (≈ 2.35 µM)
MIC [25]: 7.97 mg/L (≈ 18.8 µM)
MIC [26]: 1.16 mg/L (≈ 2.73 µM)
MIC [27]: ≥ 512 mg/L
MIC [28]: ≤ 0.06 mg/L
MIC [29]: ≥ 32 mg/L
MIC [30]: 7.97 mg/L (≈ 18.8 µM)
MIC [31]: ≤ 0.06 mg/L
MIC [32]: 4 mg/L (≈ 9.41 µM)
Ratio [33]: >4
MIC [34]: 0.5 mg/L (≈ 1.18 µM)
MIC [35]: 0.125 mg/L (≈ 0.294 µM)
MIC [36]: ≤ 0.06 mg/L
MIC [37]: 8 mg/L (≈ 18.8 µM)
MIC [38]: ≤ 0.06 mg/L
MIC [39]: 0.25 mg/L (≈ 0.588 µM)
MIC [40]: 0.125 mg/L (≈ 0.294 µM)
MIC [41]: ≤ 0.06 mg/L
MBC [42]: 32 mg/L (≈ 75.3 µM)
MIC [43]: 0.07 mg/L (≈ 0.165 µM)
Ratio [44]: >64
MIC [45]: 1.12 mg/L (≈ 2.64 µM)
MBC [46]: > 32 mg/L
MIC [47]: 7.97 mg/L (≈ 18.8 µM)
MIC [48]: 512 mg/L (≈ 1200 µM)
